Data reported in ChEMBL document CHEMBL3352645, “Bioactive 6S-styryllactone constituents of Polyalthia parviflora” (J Nat Prod, 2014).
The source made the active and inactive calls. The calls are words filed in the database; no cut-off is given here.

How the values were obtained:
Assay type in all cases: functional, cell-based
[1] = (§1) Antiinflammatory activity in human neutrophils assessed as inhibition of fMLP/CB-induced superoxide anion generation after 5 mins by spectrophotometry; conditions: Neutrophil
Summary of the method: (§2)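 Cells with 0.5 mg/mL ferricytochrome c and 1 mM Ca2+ equilibrated 37 °C for 2 min, compound added 5 min, then cytochalasin B (1 μg/mL) 3 min before FMLP (100 nM) activation for 10 min. SOD-inhibitable ferricytochrome c reduction monitored continuously at 550 nm under stirring; IC50 from 50% inhibition; n = 3.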

[2] = (§3) Antiinflammatory activity in human neutrophils assessed as inhibition of fMLP/CB-induced elastase release after 5 mins by spectrophotometry; conditions: Neutrophil
Summary of the method: (§4)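 Neutrophils equilibrated with MeOSuc-Ala-Ala-Pro-Val-p-nitroanilide (100 μM) at 37 °C for 2 min, then exposed to compound 5 min. Activated with CB (0.5 μg/mL) plus FMLP (100 nM). Elastase release (azurophilic degranulation) followed as absorbance change at 405 nm; IC50 = concentration giving 50% inhibition; n = 3.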

[3] = tested on: HepG2; experiment: Cytotoxicity against human HepG2 cells after 72 hrs by MTT assay; conditions: for IC50: HepG2, 72 h
Summary of the method: (§5)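 Hep G2 and MDA-MB-231 plated at 1 × 10^4 cells per well in triplicate with various compound concentrations. At 72 h medium removed, MTT (0.5 mg/mL) added for 1 h at 37 °C, crystals solubilized in DMSO, absorbance at 550 nm. Doxorubicin control; IC50 as mean of triplicates.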

[4] = tested on: MDA-MB-231; experiment: Cytotoxicity against human MDA-MB-231 cells after 72 hrs by MTT assay; conditions: for IC50: MDA-MB-231, 72 h; summary of the method: as §5
[5] = tested on: A549; experiment: Cytotoxicity against human A549 cells after 72 hrs by MTT assay; conditions: for IC50: A549, 72 h
Summary of the method: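 A549 seeded at 5 × 10^3 cells per well in triplicate, exposed to various compound concentrations. After 72 h medium replaced by MTT (0.5 mg/mL), 1 h at 37 °C; formazan dissolved in DMSO, absorbance read at 550 nm. Doxorubicin control; IC50 as mean of triplicates.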

[6] = tested on: Neutrophil; experiment: as §1; summary of the method: as §2
[7] = tested on: Neutrophil; experiment: as §3; summary of the method: as §4

O=C1C=CC[C@@H](/C=C/c2ccccc2)O1
IC50 [1]: 8.3 µM | IC50 [2]: 15.4 µM | IC50 [3]: > 10 µM | IC50 [4]: > 10 µM | IC50 [5]: > 10 µM

CNC(=O)c1cc(Oc2ccc(NC(=O)Nc3ccc(Cl)c(C(F)(F)F)c3)cc2)ccn1 [SORAFENIB]
IC50 [1]: 6.3 µM | IC50 [2]: 1.9 µM

O=C1C=CC[C@@H]([C@@H](O)[C@@H](O)c2ccccc2)O1
inhibition [6]: inactive | inhibition [7]: inactive | IC50 [3]: > 10 µM | IC50 [4]: > 10 µM | IC50 [5]: > 10 µM

O=c1cccc(/C=C/c2ccccc2)o1
IC50 [1]: 11.6 µM | IC50 [2]: 6.8 µM | IC50 [3]: > 10 µM | IC50 [4]: > 10 µM | IC50 [5]: > 10 µM

CO[C@@H](c1ccccc1)[C@H](O)[C@@H]1CC=CC(=O)O1
inhibition [6]: inactive | inhibition [7]: inactive | IC50 [3]: > 10 µM | IC50 [4]: > 10 µM | IC50 [5]: > 10 µM

O=C1C=CC[C@@H]([C@@H]2O[C@H]2c2ccccc2)O1
IC50 [1]: 21.2 µM | IC50 [2]: 19.8 µM | IC50 [3]: > 10 µM | IC50 [4]: > 10 µM | IC50 [5]: > 10 µM

O=C1C=CC[C@@H]([C@H](O)[C@@H](O)c2ccccc2)O1
inhibition [6]: inactive | inhibition [7]: inactive | IC50 [3]: > 10 µM

O=C1C=CC(O)[C@H](/C=C/c2ccccc2)O1 (stereo partly specified)
IC50 [1]: 8.1 µM | IC50 [2]: 14.6 µM | IC50 [3]: > 10 µM | IC50 [4]: > 10 µM | IC50 [5]: 7.9 µM

O=C1C=CC[C@@H]([C@H](O)[C@H](Cl)c2ccccc2)O1
IC50 [1]: 30 µM | IC50 [3]: > 10 µM | IC50 [4]: > 10 µM | IC50 [5]: > 10 µM

CO[C@H](c1ccccc1)[C@@H](O)[C@@H]1CC=CC(=O)O1
inhibition [6]: inactive | inhibition [7]: inactive | IC50 [3]: > 10 µM | IC50 [4]: > 10 µM | IC50 [5]: > 10 µM

COc1cccc2c1C(=O)c1c(O)c3c(c(O)c1C2=O)C[C@@](O)(C(=O)CO)C[C@@H]3O[C@H]1C[C@H](N)[C@H](O)[C@H](C)O1 [DOXORUBICIN]
IC50 [4]: 0.88 µM | IC50 [5]: 0.87 µM

O=C1C[C@H]2C[C@H](O1)[C@H](O)[C@@H](c1ccccc1)O2
inhibition [6]: inactive | inhibition [7]: inactive | Activity [3]: inactive | Activity [4]: inactive | Activity [5]: inactive
